The nature of data set [1]: Cytotoxicity against human TZM-bl cells. Format: cell-based.
A short description of data set [2]: Selectivity index, ratio of CC50 for human TZM-bl cells to EC50 for HIV1 RTMDR1. In kind it is toxicity, cell-based. The conditions noted are these: read-out: Ratio CC50/EC50.
Data set [3] concerns Human immunodeficiency virus 1. Briefly: Antiviral activity against HIV1 3B infected in human MT2 cells assessed as inhibition of viral replication by p24 antigen assay. Format: functional, organism-based. The conditions noted are these: Human immunodeficiency virus 1, 3B. The procedure, abridged:
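HIV-1 IIIB replication in MT-2 cells, read as p24 production by ELISA. […] Tested in triplicate; means ± SD.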

Data set [4] is described as follows: Selectivity index, ratio of CC50 for human TZM-bl cells to EC50 for HIV1 NL4-3. Format: toxicity, cell-based. Conditions: read-out: Ratio CC50/EC50.
Data set [5] deals with Human immunodeficiency virus 1. Put plainly: Antiviral activity against HIV1 NL4-3 infected in human TZM-bl cells assessed as inhibition of viral replication. Format: functional, organism-based. Conditions: Human immunodeficiency virus 1, NL4-3, TZM-bl. The procedure, abridged:
(§1)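 Tested in triplicate and reported as means ± SD. The RTMDR1 strain carries the RT mutations 74V, 41L, 106A and 215Y.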

Another data set deals with MT2. Put plainly: Cytotoxicity against human MT2 cells after 4 days by XTT assay. In kind it is cell-based. The conditions noted are these: mt2, 96 h. Background: Formazan colour is commonly taken as a measure of viable cells.
Data set [6] is described as follows: Selectivity index, ratio of CC50 for human MT2 cells to EC50 for HIV1 3B. The conditions noted are these: read-out: Ratio CC50/EC50. In kind it is toxicity, cell-based. The procedure, abridged: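 HIV-1 IIIB replication in MT-2 cells, measured by p24 ELISA to give the EC50. Cytotoxicity in uninfected MT-2 cells measured by XTT to give the CC50. Each run in triplicate and reported as means ± SD. SI = CC50/EC50.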

In data set [7] the test system is Human immunodeficiency virus 1. Briefly: Antiviral activity against HIV1 RTMDR1 infected in human TZM-bl cells assessed as inhibition of viral replication. In kind it is functional, organism-based. Conditions: Human immunodeficiency virus 1, RTMDR1, TZM-bl. The method in brief: as §1
Data set [8] has as its system Human immunodeficiency virus 1. Put plainly: Antiviral activity against HIV1 3B infected in human MT4 cells assessed as inhibition of viral replication. Format: functional, organism-based. The conditions noted are these: Human immunodeficiency virus 1, 3B.
A short description of data set [9]: Selectivity index, ratio of CC50 for human MT4 cells to EC50 for HIV1 3B.

Each structure is given as a SMILES string. pEC50: −log10 of the molar value. Bounds are passed on as bounds.

One may read the CC50 as the concentration that lowers cell viability or growth by half. Low readings indicate greater toxicity to the cells, high ones lower toxicity to the cells. Broadly, the pEC50 is the negative decadic logarithm of the EC50, by convention in mol/L. For the compound `Cc1cc(C#N)cc(C)c1Oc1ccc([N+](=O)[O-])c(Nc2ccc(C#N)cc2)n1`, the CC50 was > 52000 nM in data set [1] and 50100 nM in the data set on MT2. Further, the selectivity ratio in data set [2] is > 2460; in data set [4], > 2350; in data set [6] it was 371. Further, the values for the pEC50 in [3], in data set [5] and in data set [7] were 6.87, 7.66 and 7.68, respectively.
On to `C#Cc1cc(C)c(Oc2ccc(N)c(Nc3ccc(C#N)cc3)n2)c(C)c1`, for which the CC50 in [1] stood at 9940 nM; in the data set on MT2, 8250 nM. Also, the selectivity ratio in data set [2] worked out at 1100; in data set [4], 1480; in [6], 20. Further, the pEC50 in data set [3] is 6.37; in data set [5], 8.17; in [7], 8.04.
Take `Cc1cc(I)cc(C)c1Oc1ccc([N+](=O)[O-])c(Nc2ccc(C#N)cc2)n1`: the figures for the CC50 (in [1]; with MT2) were > 41200 nM and 148000 nM, respectively. In addition, the figures for the selectivity ratio in data set [2], in data set [4] and in [6] were > 436, > 675 and 61, respectively. In addition, the figures for the pEC50 in data set [3], in data set [5] and in data set [7] were 5.61, 7.21 and 7.03, respectively.
With `Cc1cc(CO)cc(C)c1Oc1ccc([N+](=O)[O-])c(Nc2ccc(C#N)cc2)n1`, the CC50 in [1] is > 51300 nM; in the data set with MT2, 116000 nM. For the same compound, the selectivity ratio in data set [2] was > 58; in [4], > 108; in data set [6], 603. In addition, the pEC50 was 6.72 in data set [3], 6.32 in [5] and 6.06 in data set [7].
For `Cc1cc(C)c(Nc2ccnc(Nc3ccc(C#N)cc3)n2)c(C)c1` [DAPIVIRINE], in data set [1], the CC50 was > 304 nM. The selectivity ratio in data set [2] is > 1020; in data set [4], > 490. For the same compound, the pEC50 in [5] was 9.21; in data set [7], 9.53.
Take `Cc1cc(C#N)cc(C)c1Oc1ccc(N)c(Nc2ccc(C#N)cc2)n1`: the CC50 in data set [1] amounted to 8980 nM; with MT2 it was 31800 nM. For the same compound, the selectivity ratio in data set [2] was determined as 9350; in data set [4] it was 13200; in [6], 22700. Moreover, the pEC50 is 8.85 in data set [3], 9.17 in [5] and 9.02 in [7].
With `Cc1cc(C#CC(C)(C)O)cc(C)c1Oc1ccc([N+](=O)[O-])c(Nc2ccc(C#N)cc2)n1`, the CC50 in [1] is > 45200 nM; in the data set with MT2, 8910 nM. The selectivity ratio in data set [2] was > 1.78; in [4] it was > 1.09; in data set [6], < 1. The pEC50 in data set [3] is 4.63; in data set [5], 4.38; in data set [7] it was 4.59.
`Cc1cc(CO)cc(C)c1Oc1ccc(N)c(Nc2ccc(C#N)cc2)n1`: the CC50 in data set [1] worked out at 9340 nM; in the data set with MT2, 2190 nM. In addition, the selectivity ratio in data set [2] was 372; in data set [4], 857; in data set [6], 391. Further, the pEC50 in [3] was 8.22; in data set [5], 7.96; in data set [7], 7.60.
Turning to `C#Cc1cc(C)c(Oc2ccc([N+](=O)[O-])c(Nc3ccc(C#N)cc3)n2)c(C)c1`, the CC50 in data set [1] is > 52100 nM; with MT2, 174000 nM. The figures for the selectivity ratio in data set [2], in [4] and in [6] were > 242, > 469 and 256, respectively. Also, the pEC50 in [3] was 6.17; in data set [5], 6.95; in data set [7], 6.67.
For the compound `Cc1cc(C#N)cc(C)c1Oc1nc(Nc2ccc(C#N)cc2)nc(N)c1Br` [ETRAVIRINE], the pEC50 in data set [8] was 8.80. The selectivity ratio in data set [9] was 63100.
Consider `Cc1cccc(C)c1Oc1ccc([N+](=O)[O-])c(Nc2ccc(C#N)cc2)n1`, for which the CC50 is > 55600 nM in data set [1] and 110000 nM in the data set with MT2. The selectivity ratio in data set [2] was > 433; in [4], > 238; in data set [6], 107. For the same compound, the pEC50 in data set [3] was 5.99; in [5], 6.63; in data set [7] it was 6.89.
As for `Cc1cc(C#CC(C)(C)O)cc(C)c1Oc1ccc(N)c(Nc2ccc(C#N)cc2)n1`, the CC50 in data set [1] was 8730 nM; in the data set on MT2 it was 3540 nM. Moreover, the selectivity ratio in [2] turned out to be 16; in data set [4] it was 36; in [6], 2. The pEC50 in data set [3] is 5.80; in data set [5] it was 6.62; in [7] it was 6.27.
In the case of `Cc1cc(C)c(Oc2ccc(N)c(Nc3ccc(C#N)cc3)n2)c(C)c1`, the CC50 in data set [1] was found to be 18600 nM; in the data set with MT2, 10600 nM. The selectivity ratio in data set [2] came out at 15500; in data set [4], 11200; in data set [6], 182. The pEC50 in data set [3] was 7.24; in data set [5], 8.78; in data set [7], 8.92.
In the case of `Cc1cc(C)c(Oc2ccc([N+](=O)[O-])c(Nc3ccc(C#N)cc3)n2)c(C)c1`, the CC50 in [1] is > 53500 nM; with MT2, 503000 nM. Moreover, the selectivity ratio in data set [2] was > 969; in [4], > 2340; in data set [6], 4260. Also, the pEC50 in [3] is 6.93; in data set [5] it was 7.64; in [7] it was 7.26.
As for `Cc1cccc(C)c1Oc1ccc(N)c(Nc2ccc(C#N)cc2)n1`, the CC50 in data set [1] came out at 8140 nM; with MT2 it was 29900 nM. Further, the selectivity ratio in data set [2] came out at 2150; in [4] it was 2020; in data set [6], 52. The figures for the pEC50 in data set [3], in data set [5] and in data set [7] were 6.24, 8.40 and 8.42, respectively.
In the case of `Cc1cc(I)cc(C)c1Oc1ccc(N)c(Nc2ccc(C#N)cc2)n1`, the results for the CC50 (in data set [1]; in the data set on MT2) were 16700 nM and 23500 nM, respectively. Moreover, the selectivity ratio in data set [2] turned out to be 3260; in data set [4] it was 2200; in data set [6], 297. Also, the figures for the pEC50 in [3], in [5] and in data set [7] were 7.10, 8.12 and 8.29, respectively.

These data come from ChEMBL document CHEMBL1155964, “Discovery of diarylpyridine derivatives as novel non-nucleoside HIV-1 reverse transcriptase inhibitors” (Bioorg Med Chem Lett, 2009).
